The values below come from ChEMBL document CHEMBL4513216, “Probing the Open Global Health Chemical Diversity Library for Multistage-Active Starting Points for Next-Generation Antimalarials” (ACS Infect Dis, 2020).

This data set is described as follows: Toxicity liver stage against HepG2, at 10uM. It counts as cell-based. On the set-up: test concentration 10 uM, cell line HepG2-A16-CD81EGFP. As to conditions: human, HepG2-A16-CD81EGFP cells; read-out: INHIBITION
In short, it runs like this:
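Uninfected HepG2-A16-CD81EGFP cells, 3 × 10^3 per well, 1536-well, plated on prespotted compound at 10 μM final, parasite-free screening media added to match infected plates; puromycin 10 μM positive, DMSO 0.5% negative; run in parallel with 48 h PbLuc assay at 37 °C, 5% CO2; viability by CellTiter-Glo luminescence, normalized to controls.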
`CCN(CC)S(=O)(=O)c1ccc2c(c1)N(Cc1ccccn1)C(=O)CS2`: the cytotoxicity at 10 µM was 3.51%.
Next, `COCCN1CC(O)CN(C(=O)c2cccc(C(F)(F)F)c2)CC1=O` (stereo unspecified): -3.84%; `COC1CN(C(=O)Nc2ccccc2)CCC(=O)N(C)c2ccccc21` (stereo unspecified): -9.69%; `O=C(Cc1ccsc1)NCCc1ccoc1`: 5.5%.
With `O=C(CC1CC1)N1Cc2nccn2CC(COc2cccnc2)C1` (stereo unspecified) the figure was 5.09%; with `O=S(=O)(NCC1CCN(c2ccccn2)CC1)c1ccccc1F`, -0.549%; with `CCn1c(NCc2ccc(OC)cc2)nc2c(C)nn(C)c2c1=O`, 4.23%.
With `CC(=O)N[C@H]1CCO[C@@H](c2cccc(NC(=O)Cc3ccccc3)c2)C1`, the cytotoxicity at 10 µM is 8.3%.
With `O=S(=O)(c1cn[nH]c1)N1CCCC(O)(CN2CCOCC2)CC1` (stereo unspecified) the figure was 6.61%.
With `Cc1ccnc(C2CCN(CCCOc3ccccc3F)C2)n1` (stereo unspecified) the figure was 6.04%.
Consider `CCOC(=O)c1n[nH]cc1-c1cncn1CC(C)n1nc(C)cc1C` (stereo unspecified), for which the cytotoxicity at 10 µM came out at 2.25%.
Next, `NC(=O)CN1CCCC1c1cncc(Oc2ccc(Cl)cc2)n1` (stereo unspecified): -10.4%; `Cc1nc(C)c(C(=O)N2CCCC2c2nc(O)cc(C(C)C)n2)s1` (stereo unspecified): -29.4%.
With `O=C(C1CC1)N1CCc2nc(C3CCN(C(=O)C4CC4)C3)nc(O)c2C1` (stereo unspecified), the cytotoxicity at 10 µM is -20.9%.
Consider `Cc1nc(O)cc(C2CCCN2CCO)n1` (stereo unspecified), for which the cytotoxicity at 10 µM is -14.5%.
Take `CCc1nc2ccccc2c(=O)n1CC1(O)CCN(CC(=O)OC)CC1`: the cytotoxicity at 10 µM is -4.99%.
With `CC(C)CNC(=O)c1cc(C2CC2)nc2onc(C3CCNCC3)c12` the figure was 10.8%.
Next, `Cc1ccc(S(=O)(=O)NC(=O)CCC(F)(F)F)cc1N(C)C`: -3.79%.
Next, `CCCS(=O)(=O)NC(=O)c1cc(C)n(-c2ccccc2)n1`: -7.21%.
`Cc1nnc(NCc2ccc(Cl)cc2)o1`: the cytotoxicity at 10 µM was found to be 3.79%.
With `CCC(NC(=O)Cn1ccc(=O)n(C)c1=O)c1ccccc1OC` (stereo unspecified) the figure was 7.23%; with `O=C1NCCCCC1NC(=O)C1(c2cccc(C(F)(F)F)c2)CC1` (stereo unspecified), -5.67%; with `COCC(C)NC(=O)CCSc1ccc(F)cc1` (stereo unspecified), 1.28%.
With `CSc1ccc(CNC2(c3ccc(F)cc3)CCOCC2)cc1` the figure was -4.51%; with `N#Cc1cccc(Cl)c1NC1CCN(CC(N)=O)CC1`, -5.87%; with `CC(CNC(=O)N1CCC(CO)CC1)Cc1cccs1` (stereo unspecified), -8.52%.
On to `Cn1nc2c(cc1=O)CN(CC(=O)Nc1nccs1)CC2`, for which the cytotoxicity at 10 µM stood at 7.07%.
Next, `Cc1cc(C)n(C2CCCN(C(=O)c3ccc(N(C)C)nn3)C2)n1` (stereo unspecified): -9.31%; `O=C(c1ccoc1)N1CCCCC1c1nc[nH]n1` (stereo unspecified): -7.03%; `CC(SCCS(C)(=O)=O)c1nc(Cc2ccccc2)no1` (stereo unspecified): 2.25%.
Next, `NCc1ccc(Oc2cccc(Cl)c2Cl)cc1`: 7.25%.
In the case of `O=C(O)c1ccnc(SCc2ccccc2)c1`, the cytotoxicity at 10 µM was -9.98%.
With `O=S(=O)(NC1CCCCC12OCCO2)c1cc(Cl)cc(Cl)c1` (stereo unspecified) the figure was 11.5%.
Next, `CCn1nc(C)cc1C(=O)N1CCOc2ccc(OC)cc21`: 14.3%; `CC(=O)N1CCCN(C(=O)Cc2c(C)nc(C)[nH]c2=O)CC1`: -8.28%.
With `COc1ccc(Br)cc1CC(=O)N1CCCC1`, the cytotoxicity at 10 µM was -2.69%.
For the compound `CCS(=O)(=O)N1CCN(C(C)c2ccccc2OC)CC1` (stereo unspecified), the cytotoxicity at 10 µM worked out at 4.55%.
With `CC(Nc1ccc(CC(=O)N(C)C)cc1)C(=O)N(C)CCC#N` (stereo unspecified) the figure was 1.42%; with `CC(C)(NCC(=O)N1CCCC(C(N)=O)C1)c1ccc(Cl)cc1` (stereo unspecified), 3.36%; with `CC(CNC(=O)c1ccccc1Oc1cccnc1)N(C)C` (stereo unspecified), -9.29%.
With `O=C(NC1(c2cccc(F)c2)CCOCC1)c1cc[nH]n1`, the cytotoxicity at 10 µM was -6.83%.
As for `COc1cc(C(=O)N(Cc2ccc(F)cc2)C2CC2)cc2c1OCCO2`, the cytotoxicity at 10 µM was -1.33%.
With `CC(NC(=O)NCC1(O)CCC1)c1ccc(OCC2CC2)c(F)c1` (stereo unspecified) the figure was -4.69%; with `CS(=O)(=O)NCCCNC(=O)c1cccc(-n2cccc2)c1`, -9.86%.
Next, `Cn1nccc1-c1cnc2n1CCNC21CCN(C(=O)C2(C)CC2)CC1`: -111%; `COc1ccc(CN2CCn3c(CNS(C)(=O)=O)nnc3C2)cc1`: 4.19%; `N[C@H]1CN(C(=O)Cc2ccc(Cl)c(Cl)c2)C[C@@H]1C1CC1`: -14.4%.
Next, `Cc1cc(C)nc(NCc2cc3n(n2)CCCN(C(=O)C2CCC2)C3)n1`: -120%.
For `COCCN1CCN(c2nc(C3CCCC3)nc3c2cnn3C)CC1`, the cytotoxicity at 10 µM was -1.91%.
With `Cc1ccnc(NCCNC(=O)Cc2c(C)[nH]c3c(C)ccc(C)c23)c1` the figure was -1.89%; with `O=c1c(C(F)(F)F)cccn1Cc1nnc(-c2cccnc2)o1`, -2.93%.
Next, `CCC[C@@H]1CN(Cc2c[nH]nc2-c2ccc(OC)cc2)C[C@H]1NC(C)=O`: -0.566%.
With `CCCc1cnc(C)nc1N1CCC2(CCCO2)CC1` the figure was -13.4%; with `NC(=O)c1noc(Cn2ccc3ccccc3c2=O)n1`, 1.39%; with `Cc1nc(NCCSc2ccccn2)c2c(C)noc2n1`, 18.8%.
For the compound `Cc1ccc(F)cc1-c1ccc(N)nc1`, the cytotoxicity at 10 µM was -143%.
With `CC(C)c1nc(C(=O)N2C[C@H](C(C)C)[C@@H](N)C2)cs1` the figure was -3.73%; with `Cc1cccc(OCC2CCCN(C(=O)Cn3ccccc3=O)C2)c1` (stereo unspecified), -0.503%; with `CCn1c(CN2CCCC2)nnc1C1CCN(S(=O)(=O)CC)CC1`, -4.92%.
On to `COc1nc2c(cc1C(=O)N1C[C@@H](N)C[C@H]1C(=O)NC(C)C)CCC2`, for which the cytotoxicity at 10 µM worked out at 3.52%.
With `O=C(Cc1ccccc1C(F)(F)F)N1CCC2(CC1)OCCCC2O` (stereo unspecified) the figure was -2.62%; with `CNC(=O)CC1CCN(Cc2nc(-c3cccc(Cl)c3)oc2C)CC1`, -9.75%.
Consider `CNc1nc2c(c(C(=O)N3CCCC3)n1)CN(Cc1nccn1C)CC2`, for which the cytotoxicity at 10 µM was -8.74%.
On to `O=C(c1cccc(=O)[nH]1)N(Cc1ccsc1)CC1CCCO1` (stereo unspecified), for which the cytotoxicity at 10 µM was -11.5%.
With `CCCC(=O)N(C)C(c1cccc(F)c1)c1ccccn1` (stereo unspecified) the figure was -2.51%; with `CC(C)Oc1ccc(CNC(=O)CN(C)S(C)(=O)=O)cc1F`, -3.1%; with `Cn1ncc2c(=O)[nH]c(CN3CCc4sccc4C3)nc21`, -19%.
Take `COC(=O)c1cccc(S(=O)(=O)NCc2cccnc2N(C)C)c1`: the cytotoxicity at 10 µM worked out at 5.68%.
Regarding `Cc1cnn(CC2CCCCN2CCCS(=O)(=O)N(C)C)c1` (stereo unspecified), the cytotoxicity at 10 µM was -5.1%.
With `Cc1cnc(CN(C)C2CCN(Cc3nc4ccccc4o3)C2)o1` (stereo unspecified), the cytotoxicity at 10 µM is -19.4%.
As for `Cc1cnn(CC2CN(CC(=O)N(C)Cc3ccccc3)CCO2)c1` (stereo unspecified), the cytotoxicity at 10 µM was -4.35%.
In the case of `Cc1cnc(CN(C)C2CCN(Cc3nccn3C)C2)o1` (stereo unspecified), the cytotoxicity at 10 µM is -7.03%.
Turning to `Cc1nc(C(=O)N2CCCC2c2cnn(C)c2)ccc1C#N` (stereo unspecified), the cytotoxicity at 10 µM was -13.4%.
Next, `Cc1ccc(-c2nc(CN(Cc3cccs3)CC3CCCO3)no2)cc1` (stereo unspecified): 0.561%.
On to `CCC(O)CN1CCN(C(=O)c2ccn(C)c(=O)c2)CC1` (stereo unspecified), for which the cytotoxicity at 10 µM is -10%.
With `CC(=O)Nc1nc(C(=O)NCc2ccc(N3CCCC3)nc2)cs1` the figure was -2.6%; with `Cc1nc2c(c(C)c1CC(=O)NCc1ccco1)c(=O)[nH]n2C`, -42.5%; with `CCc1nc(C2CCCN(C(=O)NC(C)C)C2)no1` (stereo unspecified), -14%.
With `O=C(c1cccn1Cc1cccs1)N1CCN(C2CC2)CC1` the figure was -10.4%; with `CC(C(=O)N1CCCN(Cc2ccc(C#N)cc2)CC1)n1ccnc1` (stereo unspecified), -10.9%; with `c1coc(-c2nnc(CN3CCOC(Cn4cccn4)C3)o2)c1` (stereo unspecified), -11%.
With `OC(CN1CCOCC1)CN1CCc2c(ncn2C2CC2)C1` (stereo unspecified) the figure was 2.45%.
As to `CS(=O)(=O)N1CCN(CC(O)COc2ccc(F)cc2)CC1` (stereo unspecified), the cytotoxicity at 10 µM is 6.11%.
With `COc1ccc(C(CNC(=O)Nc2cn[nH]c2)N2CCOCC2)cc1` (stereo unspecified) the figure was 1.3%.
With `CC1(C)CC(N(Cc2ccccc2)Cc2c[nH]cn2)CC(C)(C)N1` the figure was 5.28%; with `c1csc(CNCC2COCc3c(-c4ccoc4)nnn3C2)n1` (stereo unspecified), -107%; with `O=C(NCc1ccco1)[C@H]1C[C@@H]2CCN(c3nncs3)C[C@H]2O1`, 1.84%.
`CCC1=N[C@@]2(CC[C@@H]3CN(Cc4ccccc4F)C[C@@H]32)C(=O)N1CC`: the cytotoxicity at 10 µM is -12.4%.
Next, `COCCn1cc2c(n1)C(CNCc1ccc(F)cc1)OCC2` (stereo unspecified): -9.47%; `COc1c(CNCc2ccc(C(=O)NC3CC3)cc2)c(C)nn1C`: 3.18%; `CN(C)CC1CN(C(=O)NCc2ccccc2)Cc2nccn2C1` (stereo unspecified): -3.91%.
For the compound `Cc1nc(CN2C[C@@H]3CN(C(=O)c4ccnnc4)C[C@@H]3C2=O)cs1`, the cytotoxicity at 10 µM was -7.41%.
With `Cc1ccccc1CC(C)NCc1c(C)nn(C)c1N1CCOCC1` (stereo unspecified), the cytotoxicity at 10 µM is -13.1%.
With `CN(C)C(=O)[C@@H]1C[C@@H]2CCN(Cc3ccc4c(c3)OCO4)C[C@@H]2O1` the figure was 2.26%; with `Cc1nc(CO[C@H]2CN(C(=O)c3ccc[nH]3)[C@@H]3COC[C@H]23)cs1`, -110%.
Turning to `O=C(NCC1CC1)[C@H]1C[C@H]2CN(C(=O)NCc3ccccc3)C[C@@H]1O2`, the cytotoxicity at 10 µM was 4.97%.
